Data as given in ChEMBL document CHEMBL1150405, “Structure-activity study of endomorphin-2 analogs with C-terminal modifications by NMR spectroscopy and molecular modeling” (Bioorg Med Chem, 2008).

Assays:
Mu-opioid receptor = Mu-opioid receptor (Cavia porcellus, UniProt Q8CGM4); assay: Agonist activity at mu opioid receptor in guinea pig ileum assessed as inhibition of electrically-stimulated contraction; type: functional, tissue-based
How it was run: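 Guinea pig ileum in a 10-ml bath of Krebs–Henseleit solution at 37 °C, aerated with 95% O₂/5% CO₂. Twitches evoked by 0.1-Hz, 50-V, 0.5-ms rectangular pulses; isometric recording. […] Arithmetic mean of five to eight measurements.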

Rattus norvegicus = species on record: Rattus norvegicus; assay: Selectivity ratio of Ki for delta opioid receptor to Ki for mu opioid receptor in rat brain membrane; type: cell membranes
[1] = target: Delta-type opioid receptor (Rattus norvegicus, UniProt P33533); assay: Displacement of [3H]DPDPE from delta opioid receptor in rat brain membrane; type: cell membranes
Delta-type opioid receptor (Rattus norvegicus, UniProt P33533), sequence (P33533 whole entry): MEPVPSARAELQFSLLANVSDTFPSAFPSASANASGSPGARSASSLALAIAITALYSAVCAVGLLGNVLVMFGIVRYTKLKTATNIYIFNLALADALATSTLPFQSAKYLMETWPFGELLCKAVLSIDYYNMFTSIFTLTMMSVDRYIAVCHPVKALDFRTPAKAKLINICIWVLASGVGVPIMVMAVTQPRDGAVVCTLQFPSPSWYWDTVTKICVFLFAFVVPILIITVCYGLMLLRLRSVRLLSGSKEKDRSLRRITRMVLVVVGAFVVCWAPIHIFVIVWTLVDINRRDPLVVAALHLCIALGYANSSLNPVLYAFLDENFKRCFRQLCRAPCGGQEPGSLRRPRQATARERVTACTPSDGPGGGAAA
How it was run: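 Wistar rat brain membranes (cerebellum removed) in 50 mM Tris–HCl, pH 7.4. [³H]DPDPE at 1 nM with varying peptide concentrations for 3 h at 25 °C in a rotating incubator. GF/C vacuum filtration, three ice-cold buffer washes, scintillation counting. Naloxone defined nonspecific binding. Duplicates, repeated at least three times; Ki calculated.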

[2] = target: Delta-type opioid receptor (Mus musculus, UniProt P32300); assay: Agonist activity at delta opioid receptor in mouse vas deferens assessed as inhibition of electrically-stimulated contraction; type: functional, tissue-based
Delta-type opioid receptor (Mus musculus, UniProt P32300), sequence (P32300 whole entry): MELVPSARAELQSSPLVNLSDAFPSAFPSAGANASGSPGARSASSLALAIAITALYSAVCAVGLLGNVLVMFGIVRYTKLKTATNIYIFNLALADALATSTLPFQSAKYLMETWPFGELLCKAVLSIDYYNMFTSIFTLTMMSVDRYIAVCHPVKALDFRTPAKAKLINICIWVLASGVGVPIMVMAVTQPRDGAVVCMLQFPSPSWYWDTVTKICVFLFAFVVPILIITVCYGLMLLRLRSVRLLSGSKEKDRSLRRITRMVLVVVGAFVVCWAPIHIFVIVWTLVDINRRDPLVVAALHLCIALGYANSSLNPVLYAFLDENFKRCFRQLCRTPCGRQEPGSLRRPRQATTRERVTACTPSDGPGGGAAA
How it was run: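 Mouse vas deferens held at 36 °C in aerated (95% O₂/5% CO₂) Krebs–Henseleit, 10-ml bath. Pulse pairs (1-ms width, 100 ms apart, 9 V/cm supramaximal) repeated every 10 s; isometric twitch recording.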

[3] = Selectivity ratio of IC50 for guinea pig ileum to IC50 for mouse vas deferens assay; type: tissue-based
Mu-type opioid receptor = Mu-type opioid receptor (Rattus norvegicus, UniProt P33535); assay: Displacement of [3H]DAMGO from mu opioid receptor in rat brain membrane; type: cell membranes
Mu-type opioid receptor, sequence (P33535 whole entry): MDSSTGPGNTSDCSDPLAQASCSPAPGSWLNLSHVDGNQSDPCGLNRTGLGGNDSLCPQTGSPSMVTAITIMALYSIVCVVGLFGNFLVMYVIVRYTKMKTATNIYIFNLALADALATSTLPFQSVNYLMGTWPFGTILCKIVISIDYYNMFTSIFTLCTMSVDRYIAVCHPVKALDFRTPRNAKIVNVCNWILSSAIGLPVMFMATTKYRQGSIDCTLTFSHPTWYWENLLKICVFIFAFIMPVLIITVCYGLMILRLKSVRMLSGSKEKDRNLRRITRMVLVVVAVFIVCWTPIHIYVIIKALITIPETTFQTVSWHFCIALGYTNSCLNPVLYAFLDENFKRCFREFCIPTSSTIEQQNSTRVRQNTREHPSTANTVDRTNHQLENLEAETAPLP
How it was run: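 Wistar rat brain membranes (cerebellum removed) in 50 mM Tris–HCl, pH 7.4. [³H]DAMGO at 0.5 nM with varying peptide concentrations for 1 h at 25 °C in a rotating incubator. Stopped by vacuum filtration through GF/C filters, washed three times with ice-cold buffer, then scintillation counted. Nonspecific binding taken with naloxone. Duplicates, repeated at least three times; Ki derived.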

Mu-opioid receptor, sequence (Q8CGM4 whole entry): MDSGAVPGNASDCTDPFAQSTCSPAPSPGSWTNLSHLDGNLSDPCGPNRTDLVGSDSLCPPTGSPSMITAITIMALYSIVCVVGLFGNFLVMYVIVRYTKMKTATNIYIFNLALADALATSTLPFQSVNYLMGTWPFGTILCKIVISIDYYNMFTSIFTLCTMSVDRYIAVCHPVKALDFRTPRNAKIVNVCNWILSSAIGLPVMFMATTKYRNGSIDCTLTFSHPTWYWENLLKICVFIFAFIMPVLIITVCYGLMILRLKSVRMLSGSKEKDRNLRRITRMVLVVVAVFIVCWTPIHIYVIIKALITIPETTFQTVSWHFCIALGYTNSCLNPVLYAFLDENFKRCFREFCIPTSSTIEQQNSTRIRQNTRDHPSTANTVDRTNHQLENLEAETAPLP

| SMILES | IC50 (Mu-opioid receptor) | Ratio Ki (Rattus norvegicus) | Ki [1] | IC50 [2] | IC50 ratio (guinea pig ileum / mouse vas deferens) [3] | Ki (Mu-type opioid receptor) |
| --- | --- | --- | --- | --- | --- | --- |
| CNC(=O)[C@H](Cc1ccccc1)NC(=O)[C@H](Cc1ccccc1)NC(=O)[C@@H]1CCCN1C(=O)[C@@H](N)Cc1ccc(O)cc1 | 136 nM | 290 | 8470 nM | 54.6 nM | 2.5 | 29.2 nM |
| COC(=O)[C@H](Cc1ccccc1)NC(=O)[C@H](Cc1ccccc1)NC(=O)[C@@H]1CCCN1C(=O)[C@@H](N)Cc1ccc(O)cc1 | 42.1 nM | > 1100 | > 10000 nM | – | 1.1 | 9.07 nM |
| CN(C)C(=O)[C@H](Cc1ccccc1)NC(=O)[C@H](Cc1ccccc1)NC(=O)[C@@H]1CCCN1C(=O)[C@@H](N)Cc1ccc(O)cc1 | 1810 nM | > 36.7 | > 10000 nM | 2720 nM | 0.66 | 273 nM |
| NNC(=O)[C@H](Cc1ccccc1)NC(=O)[C@H](Cc1ccccc1)NC(=O)[C@@H]1CCCN1C(=O)[C@@H](N)Cc1ccc(O)cc1 | 132 nM | > 1070 | > 10000 nM | – | 0.71 | 9.35 nM |
| CCOC(=O)[C@H](Cc1ccccc1)NC(=O)[C@H](Cc1ccccc1)NC(=O)[C@@H]1CCCN1C(=O)[C@@H](N)Cc1ccc(O)cc1 | 64.4 nM | 196 | 2940 nM | 63.7 nM | 1 | 15 nM |
| CC(C)(C)OC(=O)[C@H](Cc1ccccc1)NC(=O)[C@H](Cc1ccccc1)NC(=O)[C@@H]1CCCN1C(=O)[C@@H](N)Cc1ccc(O)cc1 | 3000 nM | 4.9 | 247 nM | 74.1 nM | 40.5 | 50.3 nM |
| N[C@@H](Cc1ccc(O)cc1)C(=O)N1CCC[C@H]1C(=O)N[C@@H](Cc1ccccc1)C(=O)N[C@H](CO)Cc1ccccc1 | 29.3 nM | > 1580 | > 10000 nM | 29.2 nM | 1 | 6.34 nM |
